Assay outcomes: PubChem BioAssay, several laboratories
APOBEC3A inh – human APOBEC3A DNA deaminase inhibition; actives 0.41% (n = 330,000); P31941; recombinant A3A, FAM/TAMRA ssDNA deamination fluorescence; inhibition, % at 20 µM;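 active = at least 40% inhibition at 20 µM here, with at most 30% in a related deaminase screen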;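 also: plate controls were A3A with DMSO for no effect and wells lacking A3A enzyme for full effect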
FN deposition inh – fibronectin deposition inhibition | AH1F fibroblasts, Alexa488-fibronectin deposition fluorescence, overnight | inhibition, % at 12.6 µM | actives 0.086% (n = 350,000);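 active = mean inhibition across replicates of 30% or more, regardless of how many single replicates reach that level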;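 also: positive control wells lacked labelled fibronectin entirely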
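test system = AH1F fibroblasts assembling fluorescent fibronectin matrix | quantity = 10000 AH1F cells per well | buffer or medium = DMEM plus 2% serum, read in PBS | doses = single dose, pinned | incubation = 1 h cell attachment, overnight exposure to compound and label | detection = fluorescence at 485 nm excitation, 525 nm emission | read-out basis = inhibition from reduced deposited-fibronectin fluorescence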
APOBEC3G inh – APOBEC3G (human) deaminase inhibition. Q9HC16. recombinant A3G, ssDNA deamination FAM/TAMRA fluorescence. inhibition, % at 20 µM. actives 0.28% (n = 330,000);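 active = inhibition of at least 40% at 20 µM, with no more than 30% in the related APOBEC3A deaminase screen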;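 also: plate controls were DMSO wells with A3G for no effect and wells lacking A3G enzyme for full effect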
ABHD5-PLIN5 inh – ABHD5-PLIN5 protein interaction inhibition; inhibition, % at 4 µM; actives 0.78% (n = 360,000); Q00G26+Q8WTS1; Split G. princeps luciferase complementation, luminescence, 4 h;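 active = inhibition above the mean inhibition across every tested compound plus 3 SD, cut at about 22% in these data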;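 also: 0% = DMSO only wells and the 100% control is not disclosed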
Target sequence (Q00G26 whole entry, looked up): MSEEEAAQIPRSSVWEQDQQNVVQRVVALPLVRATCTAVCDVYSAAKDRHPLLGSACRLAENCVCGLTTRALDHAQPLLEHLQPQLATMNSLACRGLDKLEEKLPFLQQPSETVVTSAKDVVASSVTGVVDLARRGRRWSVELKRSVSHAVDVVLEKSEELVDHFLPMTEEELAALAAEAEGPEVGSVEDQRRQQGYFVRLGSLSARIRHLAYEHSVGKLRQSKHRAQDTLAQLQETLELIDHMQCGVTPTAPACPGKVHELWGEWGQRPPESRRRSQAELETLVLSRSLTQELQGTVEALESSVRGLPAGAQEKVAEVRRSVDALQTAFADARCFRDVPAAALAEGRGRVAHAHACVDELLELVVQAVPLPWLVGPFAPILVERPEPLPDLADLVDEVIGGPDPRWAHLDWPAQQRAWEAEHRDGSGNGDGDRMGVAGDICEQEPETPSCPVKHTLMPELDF
Target sequence (Q8WTS1 whole entry, looked up): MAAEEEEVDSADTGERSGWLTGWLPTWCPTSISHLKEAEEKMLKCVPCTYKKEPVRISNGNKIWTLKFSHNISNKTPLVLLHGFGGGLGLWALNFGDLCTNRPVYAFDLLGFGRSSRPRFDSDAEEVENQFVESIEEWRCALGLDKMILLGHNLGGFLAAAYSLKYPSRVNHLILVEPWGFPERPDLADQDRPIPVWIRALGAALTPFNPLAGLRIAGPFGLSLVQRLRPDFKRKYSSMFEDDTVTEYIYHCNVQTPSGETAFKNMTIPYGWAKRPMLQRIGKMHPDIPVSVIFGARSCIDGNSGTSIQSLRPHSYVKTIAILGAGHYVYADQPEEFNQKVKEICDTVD
* marks the source's active call; other numbers are inactive results; / = no result given; + = active, no number; ! = a repeat was not active. The list is not random: actives were taken first. Their share in the collection is about 1.2%.

SMILES | APOBEC3A inh | FN deposition inh | APOBEC3G inh | ABHD5-PLIN5 inh
CCCNC(=O)C[C@@H]1C[C@@H]2c3cc(NS(=O)(=O)c4ccccc4)ccc3O[C@@H]2[C@H](CO)O1 | / | -6.5 | / | /
COc1ccccc1C(=O)N/C(=C/c1ccc(Br)cc1)C(=O)N1CCCC1 | -1.3 | 31.5* | -4.1 | -0.3
CC(C)C(=O)N(c1ccc2oc(=O)sc2c1)S(=O)(=O)c1cccs1 | -6.3 | / | -11.2 | 30.1*
CCN(CC)CCOc1ccc(/C(=C(/Cl)c2ccccc2)c2ccccc2)cc1 | -1.6 | 14.0 | -2.4 | 51.1*!
N#C[C@@H]1[C@H](c2ccc(C3=CCCC3)cc2)[C@H](CO)N1C(=O)NC1CCCCC1 | / | -7.8 | / | /
Cc1ccc(CCCOC(=O)CN2CCCCC2)cc1 | -1.7 | 4.1 | -8.5 | 2.3
Cc1oc(=O)c(NC(=O)c2ccccc2)cc1C(=O)c1ccccc1 | -1.9 | 0.6 | 1.8 | 22.7*
CC(Oc1cccc(Cl)c1)C(=O)NNC(=O)c1cccnc1 (configuration not stated) | -1.7 | 30.8* | -7.2 | -0.3
COc1ccccc1C(=O)NCCC(=O)N1CC=C(c2ccccc2)CC1 | -1.6 | -0.4 | -5.3 | 23.8*
O=C(CN1C(=O)c2cccc3cccc1c23)Nc1ccccc1C(=O)NCc1ccco1 | 0.4 | -3.7 | -1.3 | 22.9*
CC(=O)N(C)C[C@@H]1Oc2ccc(NC(=O)NC(C)C)cc2C(=O)N(C)C[C@@H]1C | / | -5.3 | / | /
CCCN(C)C[C@@H]1Oc2cc(C#Cc3ccncc3)ccc2S(=O)(=O)N([C@H](C)CO)C[C@@H]1C | / | -19.1 | / | /
Cn1c(N2CCOCC2)c(/C=N/O)c2ccccc21 | 0.0 | 2.1 | 0.0 | 1.0
CN(C)c1ccc(-c2ccnc3c2CC(C)(C(=O)NCC2CC2)O3)cc1 (configuration not stated) | / | 35.4* | / | -2.7
COc1ccc(S(=O)(=O)N(CC(=O)NC2CC2)C2CCCCC2)cc1Cl | 3.5 | 5.7 | -0.2 | 6.1
c1ccc2c(-c3csc(-c4ccncc4)n3)c[nH]c2c1 | 2.3 | 32.8* | -3.4 | -2.8
Cc1cc2nc(-c3ccco3)c(Cc3cccc(Cl)c3)n2c(C)c1Br | / | -4.0 | / | 25.9*
CC(=C/c1ccccc1)/C=N/n1c(-c2ccco2)n[nH]c1=S | -2.9 | -21.6 | 14.8 | -13.0
CC(=O)C1=C(C)NC(SCC(=O)c2cc(Cl)ccc2Cl)=C(C#N)C1c1ccco1 (configuration not stated) | 1.0 | / | -0.7 | 22.2*
N=c1n(CCN2CCCCC2)c2ccccc2n1CC(O)c1ccc(Cl)c(Cl)c1 (configuration not stated) | -2.7 | 15.1 | -3.3 | 15.6
C[C@@H]1CN([C@@H](C)CO)C(=O)c2cc(NC(=O)Nc3ccc(C(F)(F)F)cc3)ccc2O[C@@H](C)CCCCO[C@@H]1CN(C)Cc1ccc2c(c1)OCO2 | / | -16.4 | / | /
CCNc1ccc(Br)cc(C(=O)/C=C/c2ccc(Cl)cc2)c1=O | 20.4 | / | 13.4 | 26.7*
CN(c1ccccc1)c1nc(-n2ccnc2)nc(-n2ccnc2)n1 | -7.8 | 44.3* | -10.1 | 6.9
COc1ccc(CC(=O)NC(C)(C)CC(C)=O)cc1OC | -0.8 | / | -2.7 | 0.0
C=C1C(=O)O[C@@H]2C[C@@H](C)[C@@H]3C=CC(=O)[C@@]3(C)[C@@H](OC(C)=O)[C@H]12 | 3.9 | 38.8* | -5.4 | /
SMILES | APOBEC3A inh | FN deposition inh | APOBEC3G inh | ABHD5-PLIN5 inh
C[C@@H]1CN([C@@H](C)CO)S(=O)(=O)c2ccc(C#CC3CC3)cc2O[C@@H]1CN(C)S(C)(=O)=O | / | -10.2 | / | /
COc1ccc(NC(=O)/C(C#N)=C\c2ccc(OCc3ccc(C(=O)O)cc3)c(OC)c2)cc1 | -2.0 | 4.3 | 0.5 | -3.8
Clc1cccc(CSc2nnc(-c3ccccn3)n2Cc2ccco2)c1 | 0.2 | / | -6.1 | 22.5*
N#CCc1c(C#N)c(N)nc(N2CCOCC2)c1C#N | -3.3 | -12.6 | -2.7 | 22.4*
Clc1ccc(Cl)c(-c2nn3c(Cn4cnc5ccccc54)nnc3s2)c1 | 12.6 | / | -2.2 | 6.9
CC(=O)Nc1cccc2c1O[C@H](CN(C)C)[C@H](C)CN(C)C2=O | / | -5.8 | / | /
FC(F)(F)c1cc(-c2ccccc2)nc(NCc2cccnc2)n1 | 0.3 | + | -9.1 | 5.7
COc1ccc(CNc2nc(NCc3ccc(OC)c(OC)c3)n(C(=O)c3cccs3)n2)cc1OC | -0.3 | / | 1.2 | 22.9*
CCOc1ccc(C(C#N)N2CCOCC2)cc1OC (configuration not stated) | 2.4 | 6.4 | -0.6 | 2.6
CC(C)N(C(=O)[C@H]1C[C@H](CC(=O)NCc2cccc(C(F)(F)F)c2)C(=O)N2CCc3c([nH]c4cc(-c5ccco5)ccc34)[C@]12C)C(C)C | -2.5 | -0.7 | -3.1 | 22.2*
O=C(CSc1nnc(-c2ccco2)c(-c2ccco2)n1)Nc1ccccc1 | 93.7 | / | 81.0 | 26.1*
Cc1cccc(S(=O)(=O)N2C[C@H](O)COC[C@@H]3O[C@@H](CC(=O)Nc4ccc(-c5ccccc5)cc4)CC[C@H]32)c1 | / | -16.6 | / | /
COC(=O)[C@@]1(Cc2ccc(F)cc2)[C@H]2c3cc(C(=O)N4CCCC4)n(CCc4ccccn4)c3C[C@H]2CN1C(=O)c1ccccc1 | -3.9 | 43.9* | -10.7 | /
O=C(O)C1CC(c2ccccc2)=Nc2ccccc2S1 (configuration not stated) | -5.4 | 2.0 | -7.3 | -5.0
CN(C)c1ccc(-c2ccnc3c2CC(C)(C(=O)Nc2cccc(OC(F)(F)F)c2)O3)cc1 (configuration not stated) | / | 19.2 | / | -7.0
N=c1c(C(=O)NCc2ccco2)cc2c(=O)n3ccccc3nc2n1C1CCCC1 | 2.9 | -15.7 | 7.2 | 22.7*
COc1cccc(NC(=O)C2(C)CCN2Cc2ccc(-c3ccccc3)o2)c1 (configuration not stated) | / | -9.7 | / | 4.2
Cc1ccc(/C=C2\Oc3c(ccc(O)c3CN3CCN(CCO)CC3)C2=O)cc1 | -4.1 | 0.9 | -11.3 | 22.8*
COc1ccc(Cl)cc1C(=O)NNC(=O)c1cccc(S(=O)(=O)N(C)C)c1 | -0.7 | 30.7* | 7.6 | -5.7
COc1ccc(CN(C)C[C@@H]2OCc3cnnn3CCCC(=O)N([C@H](C)CO)C[C@@H]2C)cc1 | / | -4.6 | / | /
O=C(/C=C/c1ccc(N2CCCCC2)c([N+](=O)[O-])c1)c1ccc(O)cc1 | 1.3 | 1.0 | -0.3 | 22.4*
CC(C)NC(=O)Nc1ccc2c(c1)C(=O)N([C@H](C)CO)C[C@H](C)[C@@H](CN(C)C(=O)NC(C)C)OCCCC[C@@H](C)O2 | / | 3.5 | / | /
O=C(C[C@H]1C=C[C@@H](NC(=O)Nc2ccc(C(F)(F)F)cc2)[C@H](CO)O1)NCc1ccccn1 | / | -4.1 | / | /
N=c1c(C(=O)NCc2ccccc2)cc2c(=O)n3ccccc3nc2n1Cc1ccco1 | -1.9 | 2.0 | -1.1 | 26.3*
Cc1ccc(C(=O)/C=C/c2ccc(-c3ccc(C)cc3)o2)cc1 | 5.1 | -0.7 | -3.0 | 13.9
O=C(CCC(=O)c1cccs1)NCc1cccnc1 | -0.2 | 38.1* | -6.0 | -2.2
C[C@@H]1CN(C)C(=O)Cc2cc(N(C)C)ccc2O[C@@H]1CN(C)C | / | -5.0 | / | /
